Measured values as given in ChEMBL document CHEMBL3734696, “Discovery of novel 5-fluoro-N(2),N(4)-diphenylpyrimidine-2,4-diamines as potent inhibitors against CDK2 and CDK9” (Medchemcomm, 2015).

Legend:
[1] = target: Cyclin-dependent kinase 2/cyclin E1 (Homo sapiens, UniProt P24941); test: Inhibition of CDK2/cyclin E1 (unknown origin) expressed in Sf9 insect cells using UlightCFFKNIVTPRTPPPSQGK-amide substrate after 15 mins by […]
[2] = Antiproliferative activity against human KBVIN cells after 3 days by SRB method; format: functional; conditions: 72 h
How it was run: (§1)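 Freshly trypsinized cells seeded at 1500–7500 per well with compound added from DMSO-diluted stock. After 3 days, attached cells fixed with cold 50% TCA, stained with 0.4% SRB, and bound dye solubilized. Value is the mean of three independent determinations.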

[3] = test system: A549; test: Antiproliferative activity against human A549 cells after 3 days by SRB method; format: functional; conditions: A549, 72 h; how it was run: as §1
[4] = Antiproliferative activity against human DU145 cells after 3 days by SRB method; format: functional; conditions: DU-145, 72 h; how it was run: as §1
[5] = target: CDK9/cyclin T1 (Homo sapiens, UniProt P50750); test: Inhibition of CDK9/Cyclin-T1 (unknown origin) using UlightCFFKNIVTPRTPPPSQGK-amide substrate after 90 mins by […]; format: protein-complex assay
[6] = test system: MT4; test: Cytotoxicity against human MT4 cells; format: cell-based
[7] = test system: Human immunodeficiency virus 1; test: Antiviral activity against Human immunodeficiency virus 1 NL 4-3 infected in MT4 cells measured on day 4 post infection by p24 assay; format: functional, organism-based; conditions: Human immunodeficiency virus 1, NL 4-3, MT4, 96 h
[8] = Therapeutic index, ratio of IC50 for human MT4 cells to EC50 for Human immunodeficiency virus 1 NL 4-3; format: cell-based; conditions: read-out: Ratio IC50/EC50

Sequence of CDK9/cyclin T1 (O60563 whole entry): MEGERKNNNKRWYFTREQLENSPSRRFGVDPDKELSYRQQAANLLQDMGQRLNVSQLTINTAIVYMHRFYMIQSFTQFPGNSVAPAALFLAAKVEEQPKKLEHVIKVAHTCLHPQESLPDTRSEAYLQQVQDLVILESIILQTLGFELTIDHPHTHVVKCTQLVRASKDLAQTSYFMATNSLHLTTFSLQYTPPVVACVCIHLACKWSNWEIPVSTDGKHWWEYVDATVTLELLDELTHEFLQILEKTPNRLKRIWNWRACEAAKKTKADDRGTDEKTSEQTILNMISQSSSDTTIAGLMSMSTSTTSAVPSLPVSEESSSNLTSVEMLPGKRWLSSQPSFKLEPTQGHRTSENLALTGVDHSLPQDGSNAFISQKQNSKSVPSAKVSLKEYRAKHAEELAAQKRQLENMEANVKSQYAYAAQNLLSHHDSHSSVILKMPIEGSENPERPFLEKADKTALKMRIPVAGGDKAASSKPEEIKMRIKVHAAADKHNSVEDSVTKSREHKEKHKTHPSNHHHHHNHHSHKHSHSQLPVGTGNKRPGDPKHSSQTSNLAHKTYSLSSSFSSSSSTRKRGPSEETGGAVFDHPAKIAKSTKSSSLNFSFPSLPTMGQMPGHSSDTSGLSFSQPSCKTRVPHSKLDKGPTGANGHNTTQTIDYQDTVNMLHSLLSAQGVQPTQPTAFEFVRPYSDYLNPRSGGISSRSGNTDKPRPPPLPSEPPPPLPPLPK
Sequence of CDK9/cyclin T1 (P50750 whole entry): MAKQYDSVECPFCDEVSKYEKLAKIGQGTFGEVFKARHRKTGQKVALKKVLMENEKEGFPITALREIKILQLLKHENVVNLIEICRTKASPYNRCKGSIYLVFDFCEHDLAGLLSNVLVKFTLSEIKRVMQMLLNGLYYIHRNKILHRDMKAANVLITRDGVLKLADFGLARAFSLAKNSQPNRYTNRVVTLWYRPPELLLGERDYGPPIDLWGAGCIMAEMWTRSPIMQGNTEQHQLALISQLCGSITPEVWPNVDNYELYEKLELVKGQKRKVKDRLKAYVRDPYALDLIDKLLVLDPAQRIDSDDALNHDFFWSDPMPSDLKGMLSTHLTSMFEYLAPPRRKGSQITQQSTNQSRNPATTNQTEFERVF

COc1ccc(N2CCN(C)CC2)cc1Nc1ncc(F)c(Nc2ccc(F)cc2)n1
IC50 [1]: > 10 µM
GI50 [2]: 0.91 µM
GI50 [3]: 1.13 µM
GI50 [4]: 0.91 µM
IC50 [5]: > 10 µM

O=C(Nc1ccccn1)c1cccc(Nc2ncc(F)c(Nc3ccc(F)cc3)n2)c1
GI50 [2]: 13.7 µM
GI50 [3]: 15.3 µM
GI50 [4]: 15.1 µM

CN(C)CCNC(=O)c1cccc(Nc2ncc(F)c(Nc3ccc(F)cc3)n2)c1
IC50 [1]: 4.65 µM
GI50 [2]: 7.26 µM
GI50 [3]: 1.45 µM
GI50 [4]: 4.34 µM
IC50 [5]: 1.72 µM

CS(=O)(=O)N1CCN(C(=O)c2cccc(Nc3ncc(F)c(Nc4ccc(F)cc4)n3)c2)CC1
GI50 [2]: > 10 µM
GI50 [3]: 12.2 µM
GI50 [4]: 17.9 µM

CN1CCC(C(=O)Nc2cccc(Nc3ncc(F)c(Nc4ccc(F)cc4)n3)c2)CC1
IC50 [1]: 1.24 µM
GI50 [2]: 11.9 µM
GI50 [3]: 1.33 µM
GI50 [4]: 1.15 µM
IC50 [5]: 2.45 µM

O=C(Nc1ccc2c(c1)OCO2)c1cccc(Nc2ncc(F)c(Nc3ccc(F)cc3)n2)c1
GI50 [2]: 12 µM
GI50 [3]: 12.9 µM
GI50 [4]: 11.6 µM

O=C(NCCO)c1cccc(Nc2ncc(F)c(Nc3ccc(F)cc3)n2)c1
GI50 [2]: 21.4 µM
GI50 [3]: 11.8 µM
GI50 [4]: 13.4 µM

COCC(=O)Nc1cccc(Nc2ncc(F)c(Nc3ccc(F)cc3)n2)c1
IC50 [1]: 3.27 µM
GI50 [2]: 3.94 µM
GI50 [3]: 2.05 µM
GI50 [4]: 4.46 µM
IC50 [5]: 2.02 µM

O=C(c1cccc(Nc2ncc(F)c(Nc3ccc(F)cc3)n2)c1)N1CCCCC1
GI50 [2]: 13.8 µM
GI50 [3]: 13.2 µM
GI50 [4]: 13 µM

Fc1ccc(Nc2nc(Nc3cccc(N4CCOCC4)c3)ncc2F)cc1
GI50 [2]: > 10 µM
GI50 [3]: 3.83 µM
GI50 [4]: > 10 µM

Fc1cnc(Nc2cccc(N3CCOCC3)c2)nc1Nc1c(F)cccc1F
IC50 [6]: 10.2 µM
IC50 [1]: 5.85 µM
GI50 [2]: > 10 µM
GI50 [3]: 1.09 µM
GI50 [4]: 4.24 µM
EC50 [7]: 1.37 µM
IC50 [5]: 0.33 µM
selectivity ratio [8]: 7.45

O=C(Nc1cc(Cl)cc(Cl)c1)c1cccc(Nc2ncc(F)c(Nc3ccc(F)cc3)n2)c1
GI50 [2]: 20.7 µM
GI50 [3]: 17.4 µM
GI50 [4]: 17.5 µM

Fc1cnc(Nc2cccc(N3CCOCC3)c2)nc1Nc1ccc(Cl)c(Cl)c1
GI50 [2]: > 10 µM
GI50 [3]: 12 µM
GI50 [4]: > 10 µM

COc1cc(NC(=O)c2cccc(Nc3ncc(F)c(Nc4ccc(F)cc4)n3)c2)cc(OC)c1
GI50 [2]: 12.7 µM
GI50 [3]: 13.8 µM
GI50 [4]: 13.7 µM

CN1CCN(C(=O)c2cccc(Nc3ncc(F)c(Nc4ccc(F)cc4)n3)c2)CC1
IC50 [1]: 22.1 µM
GI50 [2]: 12.3 µM
GI50 [3]: 9.07 µM
GI50 [4]: 10.9 µM
IC50 [5]: 11.3 µM

O=C(Nc1cccc(Nc2ncc(F)c(Nc3ccc(F)cc3)n2)c1)c1ccccc1
GI50 [2]: > 10 µM
GI50 [3]: 37.8 µM
GI50 [4]: > 10 µM

O=C(Nc1ccc(N2CCOCC2)cc1)c1cccc(Nc2ncc(F)c(Nc3ccc(F)cc3)n2)c1
GI50 [2]: > 10 µM
GI50 [3]: > 10 µM
GI50 [4]: > 10 µM

CC(=O)N1CCCN(C(=O)c2cccc(Nc3ncc(F)c(Nc4ccc(F)cc4)n3)c2)CC1
IC50 [1]: 60.6 µM
GI50 [2]: 16.7 µM
GI50 [3]: 9.96 µM
GI50 [4]: 15.7 µM
EC50 [7]: 7.08 µM
IC50 [5]: 15.6 µM
selectivity ratio [8]: 2.18

COc1ccc(NC(=O)c2cccc(Nc3ncc(F)c(Nc4ccc(F)cc4)n3)c2)cc1
GI50 [2]: 15.7 µM
GI50 [3]: 11 µM
GI50 [4]: > 10 µM

O=C(Nc1cccc(Nc2ncc(F)c(Nc3ccc(F)cc3)n2)c1)c1cccc([N+](=O)[O-])c1
GI50 [2]: 11.3 µM
GI50 [3]: 7.25 µM
GI50 [4]: 12.6 µM

CN(C)c1ccc(C(=O)Nc2cccc(Nc3ncc(F)c(Nc4ccc(F)cc4)n3)c2)cc1
GI50 [2]: > 10 µM
GI50 [3]: > 10 µM
GI50 [4]: > 10 µM

O=C(Nc1cccc(Nc2ncc(F)c(Nc3ccc(F)cc3)n2)c1)c1ccncc1
IC50 [1]: 15.3 µM
GI50 [2]: 4.57 µM
GI50 [3]: 1.65 µM
GI50 [4]: 4.33 µM
IC50 [5]: 2.57 µM

Fc1cnc(Nc2cccc(N3CCOCC3)c2)nc1Nc1cc(Cl)cc(Cl)c1
GI50 [2]: 22.5 µM
GI50 [3]: 11.6 µM
GI50 [4]: > 10 µM

Cn1ccnc1NC(=O)c1cccc(Nc2ncc(F)c(Nc3ccc(F)cc3)n2)c1
GI50 [2]: 13.1 µM
GI50 [3]: 10.1 µM
GI50 [4]: 15.1 µM

O=C(c1cccc(Nc2ncc(F)c(Nc3ccc(F)cc3)n2)c1)N1CCOCC1
GI50 [2]: 13.1 µM
GI50 [3]: 11.2 µM
GI50 [4]: 11.9 µM

O=C(Nc1nccs1)c1cccc(Nc2ncc(F)c(Nc3ccc(F)cc3)n2)c1
GI50 [2]: > 10 µM
GI50 [3]: > 10 µM
GI50 [4]: > 10 µM

CN1CC[C@H](c2c(O)cc(O)c3c(=O)cc(-c4ccccc4Cl)oc23)[C@H](O)C1 [ALVOCIDIB]
IC50 [6]: 0.067 µM
GI50 [2]: 0.18 µM
GI50 [3]: 0.14 µM
GI50 [4]: 0.15 µM
EC50 [7]: 0.015 µM

O=C(Nc1cccc(Nc2ncc(F)c(Nc3ccc(F)cc3)n2)c1)c1cnccn1
GI50 [2]: 20.1 µM
GI50 [3]: 10.3 µM
GI50 [4]: 26.4 µM

COc1ccc(N2CCOCC2)cc1Nc1ncc(F)c(Nc2ccc(F)cc2)n1
GI50 [2]: > 10 µM
GI50 [3]: 18.3 µM
GI50 [4]: > 10 µM

O=C(Nc1ccc(C(F)(F)F)cc1)c1cccc(Nc2ncc(F)c(Nc3ccc(F)cc3)n2)c1
GI50 [2]: > 10 µM
GI50 [3]: > 10 µM
GI50 [4]: > 10 µM
